# Assay results from ChEMBL document CHEMBL3784994, “Systematic comparison of the mono-, dimethyl- and trimethyl 3-hydroxy-4(1H)-pyridones - Attempted optimization of the orally active iron chelator, deferiprone” (Eur J Med Chem, 2016).
# Columns and labels:
# [1] = Octanol-water partition coefficient, log P of the compound by shake-flask method; assay type: physicochemical
# Outline: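 Shake-flask partition between n-octanol and 25 mM MOPS, pH 7.4, at 25°C. Buffered solution and octanol were mixed at different ratios, stirred vigorously for 15 s, and separated by centrifugation. Aqueous UV absorbance was read before and after partition. P = (A0−A1)Vaq/(A1Vo).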
# Liver microsome [2] = assay: Drug metabolism in human liver microsomes assessed as glucuronidation at 10 uM after 24 hrs by mass spectrophotometry in presence of NADPH and UDPGA; assay type: ADME
# Outline: (§1)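 Pooled mixed-gender human liver microsomes (1 mg/mL) with 10 µM hydroxypyridinone in 100 mM PBS, with NADPH and UDPGA systems. Incubated at 37°C for 24 h with gentle shaking, in triplicate; the blank omitted microsomes. Stopped with 4% phosphoric acid and internal standard added, then centrifuged. Cation-exchange SPE, then UPLC–tandem MS on C18 to identify metabolites and quantify % metabolized.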
# [3] = Binding affinity to iron(3) assessed as pFe3+ values after 5 mins
# Outline: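 Spectrophotometric titration of ligand with iron(III) in 0.1 M KCl, using a 50 mm path cuvette. KOH was added in 0.1 pH unit steps. After readings were stable (<0.001 pH unit over 3 s), there was a 5 min equilibration, then the spectrum was recorded. Constants were fitted with pHab. pFe3+ was computed at total Fe3+ 1 µM, total ligand 10 µM, pH 7.4.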
# Liver microsome [4] = assay: Drug metabolism in human liver microsomes assessed as hydroxylation at 10 uM after 24 hrs by mass spectrophotometry in presence of NADPH and UDPGA; assay type: ADME; outline: as §1
# [5] = Binding affinity to iron(3) assessed as pFe3+ values after 10 to 30 mins
Structure (SMILES),logP [1],Drug metabolism (Liver microsome [2]),Activity [3],Drug metabolism (Liver microsome [4]),Activity [5]
COc1c[nH]cc(CN(C)C)c1=O,-0.85,,,,
Cn1ccc(=O)c(O)c1F,-0.85,,,,
Cn1cc(O)c(=O)c(F)c1,-0.85,,,,
Cc1cc(=O)c(F)c[nH]1,-0.51,,,,
COc1c[nH]ccc1=O,-0.85,,,,
Cc1cn(C)cc(O)c1=O,-0.93,metabolite_detected,20.5,,
Cc1cn(C)c(C)c(O)c1=O,-0.51,metabolite_detected,19.7,,
Cc1c(O)c(=O)ccn1C [DEFERIPRONE],,metabolite_detected,20.7,metabolite_detected,20.6
Cc1cc(=O)c(O)cn1C,-1.19,metabolite_detected,20.4,,
Cn1ccc(=O)c(O)n1,-0.85,,,,14.8
COc1c[nH]cc(C)c1=O,-0.51,,,,
Cc1[nH]cc(C)c(=O)c1O,-0.13,metabolite_detected,19.2,,
COc1cn(C)cc(C)c1=O,-0.85,,,,
Cn1cc(O)c(=O)cn1,-0.85,,,,17.2
Cc1nccc(O)c1O,-0.58,metabolite_detected,20.2,metabolite_detected,
Cc1c[nH]cc(O)c1=O,-0.59,metabolite_detected,20.1,metabolite_detected,
Cc1cc(=O)c(O)c[nH]1,-0.73,,20.1,,
